The values below come from publication PMC4242840 (The Journal of Cell Biology, 2014).

Positions count from the first letter of the chain named. Names and notes keep the numbering of the source. “Also recorded” adds a separate entry of the source.

Test [1] has as its system pre-60S particles. In words: affinity purification of Rpl5-FTpA constructs. The class given is cell-based, Saccharomyces cerevisiae. To be noted: Flag-TEV-ProtA bait. The method in brief: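 Rpl5 variants tagged with Flag-TEV-ProtA were purified from a 2-liter yeast culture pellet. Steps: IgG-Sepharose 90 min, TEV elution 120 min, FLAG beads 45 min, FLAG-peptide elution. Eluates were run alongside pre-60S particles purified via Nsa2-FTpA and FTpA-Rsa4, then analysed by SDS-PAGE and Western blot.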

Test [2] deals with T1, HIS6-TEV-Rsa4 full-length (S. cerevisiae, UniProt P25382 1-515).
T1 sequence: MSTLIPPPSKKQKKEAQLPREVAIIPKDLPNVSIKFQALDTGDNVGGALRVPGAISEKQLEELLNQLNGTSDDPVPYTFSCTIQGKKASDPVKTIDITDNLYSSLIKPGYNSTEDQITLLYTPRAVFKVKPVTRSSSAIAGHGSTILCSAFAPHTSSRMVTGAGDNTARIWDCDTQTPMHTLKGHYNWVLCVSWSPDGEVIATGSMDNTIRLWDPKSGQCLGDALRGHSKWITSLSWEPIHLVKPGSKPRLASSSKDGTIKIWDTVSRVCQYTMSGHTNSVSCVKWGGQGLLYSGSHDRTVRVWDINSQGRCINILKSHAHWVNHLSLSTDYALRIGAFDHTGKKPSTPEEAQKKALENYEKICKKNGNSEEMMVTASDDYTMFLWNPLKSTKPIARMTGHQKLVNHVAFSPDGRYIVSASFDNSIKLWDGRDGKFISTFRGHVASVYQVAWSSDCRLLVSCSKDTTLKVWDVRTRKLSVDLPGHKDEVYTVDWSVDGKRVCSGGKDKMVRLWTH
The test is described as follows: pull-down.

The subject of test [3] is 25S rRNA helices H89, H90, H42. The test is described as follows: UV cross-linking and analysis of cDNA. It is filed as binding, Saccharomyces cerevisiae. To be noted: in vivo UV cross-linking, % of hits. The method in brief:
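Yeast culture was UV-irradiated to cross-link protein to RNA, then lysed with zirconia beads. Nsa2-His-TEV-ProtA was bound to IgG-Sepharose and eluted with TEV. The eluate was RNase-treated and denatured, and Nsa2 was repurified on Ni-NTA under denaturing conditions. Cross-linked RNA was ligated to 3′ and 5′ DNA linkers and sequenced; hits were mapped to rRNA helices.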

In test [4] the test system is Nsa2 shuffle strain (nsa2Δ). The test is described as follows: complementation of nsa2Δ. It is filed as cell-based, Saccharomyces cerevisiae. Particulars: SDC+FOA, 30°C, 2 or 3 d.
In test [5] the test system is 60S subunit production / pre-60S composition. The test is described as follows: pulse-chase labeling with affinity purification of Rpl25. It is filed as cell-based, Saccharomyces cerevisiae. The method in brief:
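Strain DS1-2b carried an amber-suppressor tRNA/synthetase plasmid and a GAL plasmid co-expressing 2×HA-TAG-Rpl25-FTpA with wild-type or Y90A Nsa2. After 60 min galactose induction, O-methyl-tyrosine was added as a 7 min pulse, followed by a 20 min chase with tetracycline and glucose. Rpl25 was TAP-purified, run on SDS-PAGE with Coomassie staining, and bands were identified by mass spectrometry.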

The test system of test [6] is pre-60S particles. In words: association with pre-60S particles. Particulars: for association with pre-60S particles: 10–50% sucrose gradient, anti-ProtA Western blot. The class given is cell-based, Saccharomyces cerevisiae. The method in brief:
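Wild-type yeast expressed plasmid-borne NSA2-FTpA or nsa2 Y90A-FTpA. Cells were treated with cycloheximide for 15 min and lysed with glass beads. Whole-cell lysates were fractionated on 10–50% sucrose gradients (16 h, 27,000 rpm, 0.4 ml fractions), and fractions were probed by Western blot with anti-ProtA to detect tagged Nsa2.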

The subject of test [7] is wild-type yeast growth. The test is described as follows: dominant-negative phenotype upon GAL overexpression in wild-type yeast. The class given is cell-based, Saccharomyces cerevisiae. Particulars: GAL promoter, galactose medium, 30°C, 2 or 3 d.
The test system of test [8] is 60S subunit formation and nuclear export. The test is described as follows: 60S biogenesis/export upon overexpression. The class given is cell-based, Saccharomyces cerevisiae. To be noted: galactose-containing medium, 6 h (nsa2) or 8 h (rsa4). The method in brief:
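Wild-type yeast carried plasmids for the 60S reporter Rpl25-EGFP and mRFP-Nop1, plus 2μ GAL-driven NSA2 alleles. Cells were shifted to galactose medium for 6 h (Nsa2), washed in water and imaged at room temperature (100× oil objective, EGFP/Cy3 filters). For profiles, cells were treated with cycloheximide for 15 min, lysed with glass beads and run on 10–50% sucrose gradients (16 h, 27,000 rpm), recorded at 254 nm.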

The target in test [9] is T2, HIS6-Rsa4 WD40 domain (S. cerevisiae, UniProt P25382 112-515).
T2 sequence: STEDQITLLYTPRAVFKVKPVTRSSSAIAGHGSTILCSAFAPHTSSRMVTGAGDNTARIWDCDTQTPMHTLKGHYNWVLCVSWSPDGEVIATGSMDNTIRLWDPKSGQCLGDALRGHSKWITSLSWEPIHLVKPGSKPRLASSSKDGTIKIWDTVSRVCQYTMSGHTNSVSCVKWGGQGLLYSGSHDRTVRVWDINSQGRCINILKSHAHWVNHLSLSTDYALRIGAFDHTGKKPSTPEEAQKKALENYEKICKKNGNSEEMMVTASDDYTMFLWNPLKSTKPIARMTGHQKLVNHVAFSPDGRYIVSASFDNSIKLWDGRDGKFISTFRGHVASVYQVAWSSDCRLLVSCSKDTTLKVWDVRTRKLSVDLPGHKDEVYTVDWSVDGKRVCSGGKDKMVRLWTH
The test is described as follows: pull-down.

Test [10] concerns the target T3, Rsa4 β-propeller (Rsa4Δ136) (S. cerevisiae, UniProt P25382 137-515).
T3 sequence: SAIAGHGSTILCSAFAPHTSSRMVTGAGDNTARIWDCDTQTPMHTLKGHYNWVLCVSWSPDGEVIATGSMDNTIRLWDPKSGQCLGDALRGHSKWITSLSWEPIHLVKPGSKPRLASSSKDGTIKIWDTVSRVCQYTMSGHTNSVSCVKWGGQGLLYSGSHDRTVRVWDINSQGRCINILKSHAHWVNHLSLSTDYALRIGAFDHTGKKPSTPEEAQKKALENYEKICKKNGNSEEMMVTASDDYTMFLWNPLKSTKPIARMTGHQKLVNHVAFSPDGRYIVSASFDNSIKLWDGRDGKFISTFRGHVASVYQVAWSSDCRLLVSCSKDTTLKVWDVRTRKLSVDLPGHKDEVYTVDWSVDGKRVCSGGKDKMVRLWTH
In words: ITC.

Test [11] concerns Rsa4 shuffle strain (rsa4Δ). In words: complementation of rsa4Δ. The class given is cell-based, Saccharomyces cerevisiae. Particulars: SDC+FOA, 30°C, 2 d.
Test [12] relates to Nsa2. The test is described as follows: in vitro binding assay of Rsa4 mutants with MBP-Nsa2. On the set-up: species or system Saccharomyces cerevisiae. Particulars: immobilized MBP-Nsa2, HIS-TEV-Rsa4 mutant in E. coli lysate; SDS-PAGE. The method in brief:
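Bait and prey were expressed in E. coli by IPTG induction for 3 h. MBP-Nsa2 was prepurified on SP Sepharose and bound to amylose resin; HIS-TEV-Rsa4 variants were Ni-NTA-purified. Beads were incubated 45 min with a 5× excess of Rsa4 mixed with MBP-depleted E. coli lysate as competitor. Beads were washed in 20 mM Hepes pH 7.5, 200 mM NaCl, 1 mM DTT and eluted in SDS sample buffer (10 min, 65°C). Eluates were run on 4–12% SDS-PAGE with Coomassie staining.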

B1: wild-type Rpl5: ribosomal protein Rpl5 (uL18), wild type (protein)
chain: MAFQKDAKSSAYSSRFQTPFRRRREGKTDYYQRKRLVTQHKAKYNTPKYRLVVRFTNKDIICQIISSTITGDVVLAAAYSHELPRYGITHGLTNWAAAYATGLLIARRTLQKLGLDETYKGVEEVEGEYELTEAVEDGPRPFKVFLDIGLQRTTTGARVFGALKGASDGGLYVPHSENRFPGWDFETEEIDPELLRSYIFGGHVSQYMEELADDDEERFSELFKGYLADDIDADSLEDIYTSAHEAIRADPAFKPTEKKFTKEQYAAESKKYRQTKLSKEERAARVAAKIAALAGQQ
As to B1, the “co-purified particles / Syo1” value in test [1] is “only recovered mature 60S subunits, plus Syo1”.

B2: MBP-Nsa2 (natural protein)
chain: MPQNDYIERHIKQHGKRLDHEERKRKREARESHKISERAQKLTGWKGKQFAKKRYAEKVSMRKKIKAHEQSKVKGSSKPLDTDGDALPTYLLDREQNNTAKAISSSIKQKRLEKADKFSVPLPKVRGISEEEMFKVIKTGKSRSKSWKRMITKHTFVGEGFTRRPVKMERIIRPSALRQKKANVTHPELGVTVFLPILAVKKNPQSPMYTQLGVLTKGTIIEVNVSELGMVTAGGKVVWGKYAQVTNEPDRDGCVNAVLLV
For B2, the binding result in test [2] is recorded as “binds”.

B3: Nsa2-His6-TEV-ProtA: Nsa2 tagged with His6-TEV-ProtA used for CRAC (protein, UniProt P40078 1-261, looked up)
Ribosome biogenesis protein …: B2 chain
modifications: His6-TEV-ProtA tag
Turning to B3, in test [3] (rRNA helix H42), the “CRAC hits on H42” value came to 15%. In [3] (rRNA helix H89), the “CRAC hits on H89” value is 60%. In test [3] (rRNA helix H90), the “CRAC hits on H90” value was found to be 25%.

B4: nsa2 Y90A: Nsa2 with tyrosine 90 mutated to alanine (protein)
chain: B2 chain with Y90A
modifications: left off: MBP, N-terminal, kept
Take B4: in test [4], the “growth / viability (complementation)” value is listed as “nonviable”. Also, the “60S production in pulse-chase” value in test [5] (60-min galactose induction, 7 min Ome-Tyr pulse, 20 min chase) was “arrests 60S biogenesis”. The “enrichment of methyl-transferases Spb1 and Nop2” value in test [5] (arrested preribosomal intermediate, HA-Rpl25-Flag-ProtA purification) is listed as “strongly enriched”. The “association with pre-60S particles” value in [6] is recorded as “still associated with pre-60S particles; also recorded: efficiently assembled into preribosomes”. Besides, the “replacement of endogenous Nsa2 in preribosomes” value in [6] (upon overexpression) is “replacement of endogenous Nsa2 within the preribosomes”. Moreover, the “dominant-negative phenotype upon overexpression” value in test [7] is “dominant lethal”; in [7] (listed as Nsa2 Y90A), “strong dominant-lethal phenotype”. In addition, the “effect of overexpression on 60S biogenesis / export” value was “defect in 60S subunit export” in test [8]; “specific block in nuclear export and formation of 60S subunits” in test [8] (listed as Nsa2 Y90A).

B5: MBP-Nsa2 Y90F (natural protein)
chain: B2 chain with Y90F
With B5, the binding result in test [2] was “binds”.

B6: nsa2 Y90F: Nsa2 with tyrosine 90 mutated to phenylalanine (protein)
chain: B2 chain with Y90F
modifications: left off: MBP, N-terminal, kept
In the case of B6, in test [4], the “growth / viability (complementation)” value was “normal growth”.

Regarding GDALPTYLLDREQ (domain or fragment) [MBP-Nsa2 84–96 aa], in [9], the binding result is “binds”.

In the case of DALPTYLLDRE [Nsa2 peptide (85–95 aa, DALPTYLLDRE)], the binding result in [10] is recorded as “binds”.

B7: Rsa4 Y448E (protein)
chain: T1 sequence with Y448E
Regarding B7, the “association with pre-60S particles” value in test [6] is listed as “partly impaired in association with pre-60S particles”. Further, the “dominant-negative phenotype upon overexpression” value in test [7] was “less pronounced dominant-negative phenotype”. Moreover, in test [11], the “growth / viability (complementation)” value is “blocked cell growth in vivo”. The “binding to Nsa2” value in test [12] is recorded as “impaired binding to Nsa2 in vitro”.
